Data from ChEMBL document CHEMBL1135242, “Tricyclic isoxazoles are novel inhibitors of the multidrug resistance protein (MRP1)” (Bioorg Med Chem Lett, 2002).

How the values were obtained:
[1] = molecular target: MRP1 (ABCC1, Homo sapiens); experiment: In vitro for its inhibitory activity against MRP1-transfected HeLa-T5 cell line in the presence of doxorubicin
[2] = tested on: HeLa; experiment: Competitive inhibition of [3H]LTC4 uptake by MRP1 expressing HeLa-T5 cell membranes; type: functional, Homo sapiens
[3] = Selectivity ratio of average EC50 values was calculated in HL60/ADR cell line and HL60/Vinc cell line; type: functional, HL-60
Outline: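 Resistance reversal in MRP1-overexpressing HL60/Adr and P-gp-overexpressing HL60/Vinc cells. Modulator EC50 is the concentration-dependent enhancement of the antiproliferative response to an IC20 concentration of doxorubicin. Cell number is read by alamarBlue reduction. Ratio is the average EC50 in HL60/Vinc divided by the average EC50 in HL60/Adr.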

Structure (SMILES)	EC50 [1]	EC50 [2]	Ratio [3]
COc1cc(C(=O)NCc2cccc(-n3c(=O)c4c(C)onc4c4c(Cl)cccc43)c2)cc(OC)c1OC	1.13 µM	–	–
Cc1onc2c1c(=O)n(-c1cccc(CC(=O)Nc3ccccc3)c1)c1cccc(Cl)c21	2.3 µM	–	–
Cc1onc2c1c(=O)n(-c1cccc(CC(=O)Nc3ccc(C(F)(F)F)cc3)c1)c1cccc(Cl)c21	> 10 µM	–	–
COc1cc(N(C)C(=O)Cc2cccc(-n3c(=O)c4c(C)onc4c4c(Cl)cccc43)c2)cc(OC)c1OC	–	4.2 µM	4
Cc1ccc(NC(=O)Cc2cccc(-n3c(=O)c4c(C)onc4c4c(Cl)cccc43)c2)cc1	3.7 µM	–	–
Cc1onc2c1c(=O)n(-c1cccc(CC(=O)Nc3ccc(C#N)cc3)c1)c1cccc(Cl)c21	4.9 µM	–	–
COc1cc(NC(=O)Cc2cccc(-n3c(=O)c4c(C)onc4c4c(Cl)cccc43)c2)cc(OC)c1O	1.3 µM	1.7 µM	14
COc1cc(OCCc2cccc(-n3c(=O)c4c(C)onc4c4c(Cl)cccc43)c2)cc(OC)c1OC	–	4.4 µM	14
COc1cc(NC(=O)Cc2cccc(-n3c(=O)c4c(C)onc4c4c(Cl)cccc43)c2)cc(OC)c1OC	–	1.8 µM	–
